# RBBP9 inh – human RBBP9 hydrolase inhibition | O75884 | recombinant RBBP9, FP-Rh probe fluorescence polarization | inhibition, % at 7.94 µM | actives 0.2% (n = 220,000) | AID 1515;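 active means inhibition above the campaign mean of all tested compounds plus 3 SD, cut at about 14% in these data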
#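 Material: RBBP9 protein. Amount: RBBP9 at 2.5 µM in dispensed solution, before mixing. Schedule: 30 min then 45 min, 25 °C. Medium: Tris buffer pH 8.0, NaCl, Pluronic. Measured by: fluorescence polarization. Measure: percent inhibition from mP, scaled between DMSO and no-protein wells. Replication: one well per compound.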
# Fam108B inh – counter-screen for RBBP9 inhibitors: inhibitors of mouse Fam108B; recombinant Fam108B, FP-Rh probe fluorescence polarization; inhibition, % at 9.51 µM; actives 0.33% (n = 300,000);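 active means inhibition above the screen mean inhibition plus 3 SD, computed separately per campaign, cut at about 18% in these data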;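 further: inhibitors lower polarization as less probe binds the enzyme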
# LYPLA1 counter – counter-screen for PME1 inhibitors: inhibitors of human LYPLA1 | O75608 | recombinant LYPLA1, FP-Rh probe fluorescence polarization | inhibition, % at 5.9 µM | actives 0.16% (n = 320,000) | AID 2174;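 active means inhibition above the mean of all tested compounds plus 3 SD, set per campaign, cut at about 14% in these data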;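 further: inhibitors block serine hydrolase probe labeling of LYPLA1 so polarization falls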
# LYPLA2 inh – counter-screen for PME1 inhibitors: inhibitors of human LYPLA2 | recombinant LYPLA2, FP-Rh probe fluorescence polarization | actives 0.38% (n = 320,000) | inhibition, % at 5.9 µM | O95372;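 active means inhibition above the screen-wide mean plus 3 SD, limit set per campaign, cut at about 26% in these data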
# PAD4 inh – PAD4 (human) enzyme inhibition | Q9UM07 | recombinant PAD4, RCA probe fluorescence polarization | inhibition, % at 6.36 µM | actives 0.41% (n = 330,000) | AID 485272;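 active means percent inhibition above a cutoff equal to the mean of all tested compounds plus 3 SD, cut at about 15% in these data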
# PME-1 primary – blocks human protein phosphatase methylesterase 1 | actives 0.53% (n = 320,000) | inhibition, % at 5.9 µM | Q9Y570 | recombinant PME-1, FP-Rh probe fluorescence polarization;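 active means inhibition above the campaign mean of all compounds plus 3 SD, cut at about 26% in these data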;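 further: competitive labeling of PME-1 active site by serine hydrolase directed probe; inhibitors block probe labeling so polarization falls and inhibition rises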
# PAD4 confirm – confirmation of human PAD4 inhibitors; shares compounds with PAD4 inh; recombinant PAD4, RCA probe fluorescence polarization; inhibition, % at 6.36 µM; actives 28% (n = 1,200);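 active means mean inhibition across replicates above the hit cutoff set by the earlier primary screen, cut at about 15% in these data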;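 further: inhibitors block active-site labeling by the probe so polarization falls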
# Hits are given with their value; . = inactive; / = no result given. The list is not random: actives were taken first. Their share in the collection is about 1.3%.
SMILES,RBBP9 inh,Fam108B inh,LYPLA1 counter,LYPLA2 inh,PAD4 inh,PME-1 primary,PAD4 confirm
CC(=O)Nc1ccc(S(=O)(=O)Nc2cccc(C(=O)Nc3ccccc3C(=O)O)c2)cc1,/,.,.,.,18,.,.
CC/C(=N/NC(=O)c1ccccc1O)c1c(C)[nH]n(-c2ccccc2)c1=O,/,.,.,.,.,.,/
CSc1ccccc1NC(=O)Cn1c([N+](=O)[O-])cnc1C,/,.,.,.,.,.,/
CC(=O)c1cccc(NC(=S)NC2CCCCC2)c1,.,.,.,.,33,.,.
COc1ccc(S(=O)(=O)N(C(C)=O)c2ccc3oc(=O)sc3c2)cc1,.,.,.,.,22,.,.
COc1ccc2nc(NC(=O)c3cc(C)oc3C)sc2c1,.,.,.,.,.,.,/
COC/C=C/C1=CC2=CC(=O)C(C)(OC(=O)c3cnc4ccccc4n3)C(=O)C2=CN1CC1CC1 (configuration not stated),/,.,.,.,24,.,.
COC(=O)CCC(=O)OC1(C)C(=O)C=C2C=C(C3CC3)N(CCCOC(C)C)C=C2C1=O (configuration not stated),/,.,.,.,30,.,.
CCc1cc2c(N=Nc3c(O)[nH]c4ccccc34)ncnc2s1,.,.,.,.,.,.,/
CCn1c(CSc2ncn[nH]2)nc2cc(C(=O)O)ccc21,.,.,.,.,22,.,15

# Assay outcomes: PubChem, The Scripps Research Institute Molecular Screening Center
